From ChEMBL document CHEMBL3085692, “Violapyrones A-G, α-pyrone derivatives from Streptomyces violascens isolated from Hylobates hoolock feces” (J Nat Prod, 2013)
Converted amounts (≈) assume the structure as drawn. The source made the active and inactive calls. No cut-off for these calls is given here.

Experiments:
[1] = tested on: Aspergillus niger; assay: Antimicrobial activity against Aspergillus niger ATCC 1015 by micro broth dilution method; assay type: functional
In short: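 Antifungal MIC against A. niger, reported as the mean of three independent experiments. Amphotericin B served as the reference antifungal.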

[2] = tested on: Candida albicans; assay: Antimicrobial activity against Candida albicans ATCC 10231 by micro broth dilution method; assay type: functional
In short: (§1)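 Endpoint is the minimal inhibitory concentration (MIC), reported as the mean of three independent experiments. Reference drugs were ciprofloxacin for the bacteria and amphotericin B for the fungi. E. coli ATCC 25922 and P. aeruginosa ATCC 27853 were tested in a panel with B. subtilis ATCC 6633 and S. aureus ATCC 25923.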

[3] = tested on: Pseudomonas aeruginosa; assay: Antimicrobial activity against Pseudomonas aeruginosa ATCC 27853 by micro broth dilution method; assay type: functional, organism-based; in short: as §1
[4] = tested on: Escherichia coli; assay: Antimicrobial activity against Escherichia coli ATCC 25922 by micro broth dilution method; assay type: functional, organism-based; in short: as §1
[5] = tested on: Staphylococcus aureus; assay: Antimicrobial activity against Staphylococcus aureus ATCC 25923 by micro broth dilution method; assay type: functional
In short: (§2)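 Bacterial panel run against B. subtilis ATCC 6633 and S. aureus ATCC 25923. Read-out is minimal inhibitory concentration (MIC), reported as the mean of three independent experiments. Ciprofloxacin served as the reference antibacterial.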

[6] = tested on: Bacillus subtilis; assay: Antimicrobial activity against Bacillus subtilis ATCC 6633 by micro broth dilution method; assay type: functional; in short: as §2
[7] = tested on: HCT-116; assay: Cytotoxicity against human HCT116 cells by MTT assay; assay type: functional, cell-based
In short: (§3)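 MTT read-out measured on a microplate reader, with IC50 derived for each of the five lines (BGC-823, HepG2, H460, HeLa, HCT-116). Adriamycin was the positive control.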

[8] = tested on: HeLa; assay: Cytotoxicity against human HeLa cells by MTT assay; assay type: functional, cell-based; in short: as §3
[9] = tested on: HepG2; assay: Cytotoxicity against human HepG2 cells by MTT assay; assay type: functional, cell-based
[10] = Cytotoxicity against human H460 cells by MTT assay; assay type: functional, cell-based; conditions: NCI-H460; in short: as §3
[11] = Cytotoxicity against human BGC823 cells by MTT assay; assay type: functional, cell-based; conditions: BGC-823; in short: as §3

| SMILES | MIC [1] [µg/mL] | Activity [1] | Activity [2] | Activity [3] | Activity [4] | MIC [5] [µg/mL] | Activity [6] | IC50 [7] [µM] | IC50 [8] [µM] | IC50 [9] [µM] | IC50 [10] [µM] | IC50 [11] [µM] | MIC [6] [µg/mL] | Activity [5] |
| --- | --- | --- | --- | --- | --- | --- | --- | --- | --- | --- | --- | --- | --- | --- |
| C[C@@H]1[C@H](O)[C@@H](C)/C=C/C=C/C=C/C=C/C=C/C=C/C=C/[C@H](O[C@@H]2O[C@H](C)[C@@H](O)[C@H](N)[C@@H]2O)C[C@@H]2O[C@](O)(C[C@@H](O)C[C@@H](O)[C@H](O)CC[C@@H](O)C[C@@H](O)CC(=O)O[C@H]1C)C[C@H](O)[C@H]2C(=O)O [AMPHOTERICIN B] | 1 (≈ 1.08 µM) | – | – | – | – | – | – | – | – | – | – | – | – | – |
| CC(=O)C(C)CCCCc1cc(O)c(C)c(=O)o1 (centres undefined) | – | inactive | inactive | inactive | inactive | 128 (≈ 507 µM) | inactive | > 200 | > 200 | > 200 | > 200 | > 200 | – | – |
| COc1cc(CCCCC(C)(C)O)oc(=O)c1C | – | inactive | inactive | inactive | inactive | 128 (≈ 503 µM) | inactive | > 200 | > 200 | > 200 | > 200 | > 200 | – | – |
| Cc1c(O)cc(CCCC(C)C)oc1=O | – | inactive | inactive | inactive | inactive | 8 (≈ 38 µM) | – | > 200 | > 200 | > 200 | > 200 | > 200 | 32 (≈ 152 µM) | – |
| Cc1c(O)cc(CCCCC(C)C)oc1=O | – | inactive | inactive | inactive | inactive | 4 (≈ 17.8 µM) | – | > 200 | > 200 | > 200 | > 200 | > 200 | 4 (≈ 17.8 µM) | – |
| COc1cccc2c1C(=O)c1c(O)c3c(c(O)c1C2=O)C[C@@](O)(C(=O)CO)C[C@@H]3O[C@H]1C[C@H](N)[C@H](O)[C@H](C)O1 [DOXORUBICIN] | – | – | – | – | – | – | – | 1.38 | 0.97 | – | 0.98 | 1.48 | – | – |
| Cc1c(O)cc(CCCCC(C)[C@H](C)O)oc1=O (some centres undefined) | – | inactive | inactive | inactive | inactive | 128 (≈ 503 µM) | – | > 200 | > 200 | > 200 | > 200 | > 200 | 128 (≈ 503 µM) | – |
| O=C(O)c1cn(C2CC2)c2cc(N3CCNCC3)c(F)cc2c1=O [CIPROFLOXACIN] | – | – | – | – | – | 0.5 (≈ 1.51 µM) | – | – | – | – | – | – | 0.12 (≈ 0.362 µM) | – |
| CCC(C)CCCCc1cc(O)c(C)c(=O)o1 (centres undefined) | – | inactive | inactive | inactive | inactive | 16 (≈ 67.1 µM) | – | > 200 | > 200 | > 200 | > 200 | > 200 | 16 (≈ 67.1 µM) | – |
| Cc1c(O)cc(CCCCC(C)(C)O)oc1=O | – | inactive | inactive | inactive | inactive | – | inactive | > 200 | > 200 | > 200 | > 200 | > 200 | – | inactive |
